Active and inactive are the calls of the source. Numbered stars: 1 amine (or outer) side, 2 acyl side, 3 side chain; on linkers, the order of the positions; unused ones are H or OH. Square brackets hold non-standard residues; d marks the D form. Peptide text beside a SMILES is read from it. X1 = O=C1[C@@H](N[*:1])Cc2ccccc2CN1CCC(=O)[*:2]; Dmt = Cc1cc(O)cc(C)c1C[C@H](N)C(=O)O
Legend:
Mus musculus [1] = assay: Antiallodynic activity in albino Swiss CD1 IGS mouse model of streptozocin-induced type1 diabetic neuropathic pain assessed as increase in mechanical threshold for paw withdrawal at 0.005 nmol, it administered on day 10 after STZ injection measured at 30 mins post dose by Von Frey test; format: functional, organism-based
Procedure, shortened: (§1)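 Male CD-1 mice (30–35 g). CCI: sciatic constriction injury, tested on days 7–16 after surgery. STZ diabetes: single ip streptozocin 200 mg/kg; mice with glucose >300 mg/dL included, tested on day 10. Drug in water for injection, given it (5 µL, L5–L6 lumbar puncture) to conscious mice. von Frey (cutoff 6 g) or cold plate (2 °C, 30 s cutoff, paw lift) at 30, 90, 180 min; 6–8 mice/group.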

[2] = Passive permeability of compound at 500 uM after 4 hrs by BBB-PAMPA; format: ADME; conditions: read-out: permeability
Procedure, shortened: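 BBB-PAMPA with porcine brain polar lipids; compound at 500 µM in donor compartment in system solution containing 20% 1-propanol; 4 h at room temperature in humidified box, 25 µm unstirred water layer. Quantified by RP-HPLC, identity by MALDI-TOF; effective permeability and % transport calculated.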

Mus musculus [3] = assay: Antinociceptive activity in C57BL6 mouse model of acute pain assessed as increase in withdrawal latency from radiant heat source at 31 to 61 nmol/kg, iv measured after 180 to 240 mins by tail flick assay relative to control; format: functional
Procedure, shortened: (§2)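 Male C57BL6 mice (20–25 g); compound or saline given iv into tail vein (po also tested). Radiant heat on ventral tail, latency to withdrawal/shaking recorded at baseline and 5, 15, 30, 60, 120 min (later points also reported); normalized as %MPE; 8–10 mice per group.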

Mus musculus [4] = assay: Antinociceptive activity in C57BL6 mouse model of acute pain assessed as increase in withdrawal latency from radiant heat source at 61 to 196 nmol/kg, po measured after 5 to 120 mins by tail flick assay relative to control; format: functional; procedure, shortened: as §2
Mus musculus [5] = assay: Antiallodynic activity in albino Swiss CD1 IGS mouse model of chronic constriction injury-induced neuropathic pain assessed as increase in mechanical threshold for paw withdrawal at 0.0005 nmol, it administered on day 7 to 16 after CCI surgery measured 180 mins post dose by Von Frey test; format: functional, organism-based; procedure, shortened: as §1
Mus musculus [6] = assay: Antihyperalgesic activity in albino Swiss CD1 IGS mouse model of chronic constriction injury-induced neuropathic pain assessed as increase in paw withdrawal latency at 0.0005 nmol, it administered on day 7 to 16 after CCI surgery measured 180 mins post dose by cold plate test; format: functional, organism-based; procedure, shortened: as §1
Mus musculus [7] = assay: Neurotoxicity in intrathecally dosed albino Swiss CD1 IGS mouse assessed as motor impairment measured after 15 to 120 mins post dose by rotarod test; format: toxicity, organism-based; conditions: in vivo, icv_or_intrathecal
Procedure, shortened: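 Intrathecal dosing (water for injection, 5 µL) to male CD-1 mice. After three training sessions, mice placed on accelerating rod (2 to 40 rpm over 300 s cutoff); tested 15 and 120 min after injection.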

Mus musculus [8] = assay: Antiallodynic activity in albino Swiss CD1 IGS mouse model of streptozocin-induced type1 diabetic neuropathic pain assessed as increase in mechanical threshold for paw withdrawal at 0.005 nmol, it administered on day 10 after STZ injection measured at 180 mins post dose by Von Frey test; format: functional, organism-based; procedure, shortened: as §1
Mus musculus [9] = assay: Antihyperalgesic activity in albino Swiss CD1 IGS mouse model of streptozocin-induced type1 diabetic neuropathic pain assessed as increase in paw withdrawal latency at 0.005 nmol, it administered on day 10 after STZ injection measured at 180 mins post dose by […]; format: functional, organism-based; procedure, shortened: as §1
Rattus norvegicus [10] = assay: Induction of respiratory depression in Sprague-Dawley rat at 6 nmol/kg, iv after 5 to 120 mins by plethysmography method; format: organism-based; conditions: in vivo
Procedure, shortened: (§3)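 Male Sprague–Dawley rats (250–350 g) with implanted catheter and intraperitoneal temperature transmitter, dosed iv at T0; 0.9% NaCl as control; N = 6/group. Whole-body barometric plethysmography, ~60 s records at −30, −15, −5, 5–120 min.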

Rattus norvegicus [11] = assay: Reduction in expiratory time in Sprague-Dawley rat at 6 nmol/kg, iv after 5 to 120 mins by plethysmography method; format: organism-based; conditions: in vivo; procedure, shortened: as §3
Rattus norvegicus [12] = assay: Reduction in tidal volume in Sprague-Dawley rat at 6 nmol/kg, iv after 5 to 120 mins by plethysmography method; format: organism-based; conditions: in vivo; procedure, shortened: as §3

With `CC[C@H](C)[C@H](NC(=O)[C@H](CCCNC(=N)N)NC(=O)[C@H](Cc1ccc(O)cc1)NC(=O)[C@H](Cc1ccc(O)cc1)NC(=O)[C@H](CCCNC(=N)N)NC(=O)CCN1Cc2ccccc2C[C@H](NC(=O)[C@@H](CCCNC(=N)N)NC(=O)[C@@H](N)Cc2c(C)cc(O)cc2C)C1=O)C(=O)N[C@@H](CCCCN)C(N)=O` (H-[Dmt][dR][X1]RYYRIK-NH2) the Activity (Mus musculus [1]) was “Active”, the Papp at 4 h, 500 µM [2] was 0.11 ×10⁻⁶ cm/s and the MPE (Mus musculus [3]) was 100%. The MPE (Mus musculus [4]) was less than 5%, the Activity (Mus musculus [5]) was “Active” and the Activity (Mus musculus [6]) was “Active”. The Activity (Mus musculus [7]) was “Non-toxic”, the Activity (Mus musculus [8]) was “inactive” and the Activity (Mus musculus [9]) was “Active”. The Activity (Rattus norvegicus [10]) was “Non-toxic”, the Activity (Rattus norvegicus [11]) was “Non-toxic” and the Activity (Rattus norvegicus [12]) was “Non-toxic”.

Source: ChEMBL document CHEMBL3808291, “Bifunctional Peptide-Based Opioid Agonist-Nociceptin Antagonist Ligands for Dual Treatment of Acute and Neuropathic Pain” (J Med Chem, 2016)
